Screening data deposited in PubChem by The Scripps Research Institute Molecular Screening Center.
Sampled rows, rich in hits. Any-hit rate of the full collection: about 2.5%.
PRMT1 inh: inhibitors of human PRMT1; Q99873; recombinant PRMT1, activity-based probe fluorescence polarization; inhibition, % at 2.79 µM; hit rate 1.3% among 370,000; AID 652257;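 active = inhibition above about 21% made by adding two undisclosed values, limit read from the data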
PAD4 inh: blocks human protein arginine deiminase 4 | Q9UM07 | recombinant PAD4, RCA probe fluorescence polarization | inhibition, % at 6.36 µM | hit rate 0.41% among 330,000 | AID 485272;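 active = percent inhibition above a cutoff equal to the mean of all tested compounds plus 3 SD, cut at about 15% in these data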
Target sequence (Q9UM07 whole entry, looked up): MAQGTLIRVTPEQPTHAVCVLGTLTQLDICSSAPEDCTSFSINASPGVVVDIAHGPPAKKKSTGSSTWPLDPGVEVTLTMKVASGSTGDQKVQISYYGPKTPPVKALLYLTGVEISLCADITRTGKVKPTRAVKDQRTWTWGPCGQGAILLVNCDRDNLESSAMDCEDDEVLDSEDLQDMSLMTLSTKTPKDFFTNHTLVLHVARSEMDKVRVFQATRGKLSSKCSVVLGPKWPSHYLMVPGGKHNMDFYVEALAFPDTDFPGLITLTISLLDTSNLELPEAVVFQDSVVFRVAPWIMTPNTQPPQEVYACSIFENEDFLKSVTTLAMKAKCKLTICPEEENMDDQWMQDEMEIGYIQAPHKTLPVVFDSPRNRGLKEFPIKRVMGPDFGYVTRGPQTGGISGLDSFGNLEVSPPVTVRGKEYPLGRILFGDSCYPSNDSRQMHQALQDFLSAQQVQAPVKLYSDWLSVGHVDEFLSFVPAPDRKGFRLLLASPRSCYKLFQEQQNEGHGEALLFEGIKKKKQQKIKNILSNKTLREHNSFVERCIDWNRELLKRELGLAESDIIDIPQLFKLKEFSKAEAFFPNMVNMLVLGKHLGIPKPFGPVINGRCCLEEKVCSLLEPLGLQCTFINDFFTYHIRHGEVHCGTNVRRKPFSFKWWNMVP
E coli Lon inh: inhibitors of E. coli Lon protease | P0A9M0 | purified E. coli Lon protease, fluorescence polarization | inhibition, % at 7.94 µM | hit rate 0.42% among 360,000; in the data active = inhibition above about 13%, passing the limit was not always enough
GSTO1 counter: blocks human GSTO1 in RBBP9 counter-screen; recombinant GSTO1, activity-based probe fluorescence polarization; inhibition, % at 5.96 µM; hit rate 1.1% among 300,000; AID 1974;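 active = inhibition above the campaign mean inhibition plus 3 SD, cut at about 35% in these data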
TDP2 absorb: blocks human TDP2 phosphodiesterase activity. AID 720702. recombinant TDP2, T5PNP hydrolysis, p-nitrophenol absorbance 415 nm. hit rate 0.34% among 370,000. inhibition, % at 12.8 µM. O95551;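 active = inhibition above the mean of all tested compounds plus 3 SD, set per campaign, cut at about 25% in these data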
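Test system: Human TDP2 enzyme | Reagent: 5 mM T5PNP | Compound dosing: 12.8 µM single point, 1% DMSO | Incubation: Enzyme reaction with compound for 2 h at 37 °C | Technique: p-Nitrophenol epi absorbance | Read-out: % inhibition relative to enzyme-containing and enzyme-free wells | Benchmarks: High control without enzyme, low control DMSO plus TDP2 | Replicates: Singlicate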
GSTO1 confirm: GSTO1 (human) inhibition, confirmation; shares compounds with GSTO1 counter; recombinant GSTO1, probe fluorescence polarization; inhibition, % at 5.96 µM; hit rate 54% among 2,400;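 active = inhibition above the primary screen's cutoff, its mean inhibition plus 3 SD, cut at about 35% in these data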;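 also: loss of polarization as inhibitors block binding of rhodamine sulfonate ester activity probe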
PAD4 confirm: PAD4 (human) inhibition, confirmed; hit rate 28% among 1,200; recombinant PAD4, RCA probe fluorescence polarization; inhibition, % at 6.36 µM; AID 488796; shares compounds with PAD4 inh;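 active = mean inhibition across replicates above the hit cutoff set by the earlier primary screen, cut at about 15% in these data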;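 also: inhibitors block active-site labeling by the probe so polarization falls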
TDP2 confirm: confirmation of human TDP2 inhibitors; recombinant human TDP2, absorbance read-out; inhibition, % at 12.8 µM; AID 743263; shares compounds with TDP2 absorb; hit rate 22% among 1,100; in the data active = inhibition above about 25%
A number is an active result.

O=C(NC1CCN(Cc2ccccc2)C1)c1cccc(S(=O)(=O)N2CCOCC2)c1 (stereo unspecified) was read as PRMT1 inh inactive, E coli Lon inh inactive and TDP2 absorb inactive.
O=C(NCCN1CCC(n2c(=O)[nH]c3cc(Cl)ccc32)CC1)c1ccc(F)cc1 was read as PRMT1 inh inactive and TDP2 absorb inactive.
O=C(/C=C/c1ccc(O)cc1)c1ccc(NC2=C(N3CCCCC3)C(=O)c3ccccc3C2=O)cc1 was read as PRMT1 inh inactive, PAD4 inh inactive, E coli Lon inh inactive, GSTO1 counter 65.1, TDP2 absorb 48.6, GSTO1 confirm 51.3 and TDP2 confirm 45.0.
O=C(O)CSc1cc(NS(=O)(=O)c2ccc(Br)cc2)c2ccccc2c1O was read as PRMT1 inh 56.8, PAD4 inh 31.0, E coli Lon inh inactive, GSTO1 counter 90.3, TDP2 absorb 70.4, GSTO1 confirm 81.5, PAD4 confirm inactive and TDP2 confirm 55.5.
`COc1cc2c(cc1[N+](=O)[O-])-c1ccccc1C2` gave PRMT1 inh inactive, E coli Lon inh inactive and TDP2 absorb inactive.
Screening O=c1c(O)cccc2cc(O)c(O)c(O)c12 returned PRMT1 inh 42.5, PAD4 inh inactive, E coli Lon inh inactive, GSTO1 counter 51.0, TDP2 absorb 28.5, GSTO1 confirm 71.6 and TDP2 confirm inactive.
Screening CC1=NN(c2ccc(N)cc2)C(=O)C1 returned PRMT1 inh inactive, PAD4 inh inactive, E coli Lon inh inactive, GSTO1 counter 50.4, TDP2 absorb 37.8, GSTO1 confirm inactive and TDP2 confirm inactive.
`Cc1cc(NC(=O)c2ccc(Cl)cc2)no1` gave PRMT1 inh inactive, PAD4 inh inactive, E coli Lon inh inactive, GSTO1 counter inactive and TDP2 absorb inactive.
Screening COc1cc(NC(C)CCCN)c2ncccc2c1 (stereo unspecified) returned PRMT1 inh inactive, PAD4 inh 35.5, E coli Lon inh inactive, GSTO1 counter 47.5, TDP2 absorb 64.2, GSTO1 confirm inactive, PAD4 confirm inactive and TDP2 confirm inactive.
For O=P(c1ccccc1)(c1ccccc1)c1cc(S(=O)(=O)O)ccc1O the results were PRMT1 inh inactive, E coli Lon inh inactive and TDP2 absorb inactive.
For O=C1C(Nc2ccccc2)=C(N2CCCCC2)C(=O)c2ccccc21 the results were PRMT1 inh inactive, PAD4 inh 14.9, E coli Lon inh inactive, GSTO1 counter 62.2, TDP2 absorb 59.1, GSTO1 confirm 56.2, PAD4 confirm inactive and TDP2 confirm 57.3.
Screening C=CCn1c(NS(=O)(=O)c2ccccc2)c(S(=O)(=O)c2ccc(C)cc2)c2nc3ccccc3nc21 returned PRMT1 inh inactive, PAD4 inh 75.6, E coli Lon inh inactive, GSTO1 counter 101.3, TDP2 absorb 37.0, GSTO1 confirm 87.6, PAD4 confirm inactive and TDP2 confirm 39.5.
`O=C(CNC(=O)c1ccccc1F)NCc1ccncc1` gave PRMT1 inh inactive, PAD4 inh inactive, E coli Lon inh inactive and TDP2 absorb inactive.
Screening Cc1ccccc1NC1=C/C(=N\S(=O)(=O)c2cccs2)c2ccccc2C1=O returned PRMT1 inh inactive, PAD4 inh 70.0, E coli Lon inh inactive, GSTO1 counter 92.4, TDP2 absorb 62.4, GSTO1 confirm 88.1, PAD4 confirm 53.4 and TDP2 confirm 75.0.
Screening O=C1C2C3C=CC(C4CC34)C2C(=O)N1Cc1ccccc1 (stereo unspecified) returned PRMT1 inh inactive, PAD4 inh inactive, E coli Lon inh inactive, GSTO1 counter inactive and TDP2 absorb inactive.
COC(=O)[C@]12C[C@H](CC(=O)N3CCOCC3)C(=O)N(CCc3ccc(OC)c(OC)c3)C1=C[C@H](C1CCCC1)O[C@@H]2C was read as PRMT1 inh inactive and TDP2 absorb inactive.
`CC(C)(C)c1cc2nc3c(c(=O)n2[nH]1)CN(Cc1ccccc1)C3=O` gave PRMT1 inh inactive, PAD4 inh inactive, E coli Lon inh inactive, GSTO1 counter inactive and TDP2 absorb inactive.
Screening O=C(CC1SC(=Nc2ccccc2)N(CCCO)C1=O)Nc1ccc(Cl)cc1 (stereo unspecified) returned PAD4 inh inactive, E coli Lon inh inactive and GSTO1 counter inactive.
